Measured values reported in ChEMBL document CHEMBL4428090, “Modeling, Synthesis, and Biological Evaluation of Potential Retinoid X Receptor (RXR)-Selective Agonists: Analogues of 4-[1-(3,5,5,8,8-Pentamethyl-5,6,7,8-tetrahydro-2-naphthyl)ethynyl]benzoic Acid (Bexarotene) and 6-(Ethyl(5,5,8,8-tetrahydronaphthalen-2-yl)amino)nicotinic Acid (NEt-TMN)” (J Med Chem, 2016).
Active and inactive are the calls of the source. No cut-off for these calls is given here.

Legend:
Retinoid X receptor = target: T1, Retinoid X receptor (Homo sapiens, UniProt P28702+P48443+P19793); assay: Agonist activity at human RXR binding domain and activation domain expressed in human HCT116 cells assessed as rexinoid activity incubated for 24 hrs by luciferase reporter gene based mammalian two-hybrid assay; assay type: cell-based
T1 sequence (P28702 whole entry): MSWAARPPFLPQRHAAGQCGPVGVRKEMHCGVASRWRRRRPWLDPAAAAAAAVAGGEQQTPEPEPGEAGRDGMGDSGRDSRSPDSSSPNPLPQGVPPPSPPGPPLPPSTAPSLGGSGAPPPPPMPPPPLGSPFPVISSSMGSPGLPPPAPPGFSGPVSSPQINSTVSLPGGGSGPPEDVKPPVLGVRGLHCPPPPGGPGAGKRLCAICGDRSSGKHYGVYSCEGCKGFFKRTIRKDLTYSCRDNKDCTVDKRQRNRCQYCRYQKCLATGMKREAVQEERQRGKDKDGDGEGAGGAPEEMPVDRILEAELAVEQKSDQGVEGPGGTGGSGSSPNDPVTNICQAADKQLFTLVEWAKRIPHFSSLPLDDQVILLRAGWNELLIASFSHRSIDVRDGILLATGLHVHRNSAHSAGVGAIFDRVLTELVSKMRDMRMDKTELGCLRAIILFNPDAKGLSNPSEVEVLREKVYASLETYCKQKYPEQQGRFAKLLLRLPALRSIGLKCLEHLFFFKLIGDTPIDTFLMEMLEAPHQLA
T1 sequence (P48443 whole entry): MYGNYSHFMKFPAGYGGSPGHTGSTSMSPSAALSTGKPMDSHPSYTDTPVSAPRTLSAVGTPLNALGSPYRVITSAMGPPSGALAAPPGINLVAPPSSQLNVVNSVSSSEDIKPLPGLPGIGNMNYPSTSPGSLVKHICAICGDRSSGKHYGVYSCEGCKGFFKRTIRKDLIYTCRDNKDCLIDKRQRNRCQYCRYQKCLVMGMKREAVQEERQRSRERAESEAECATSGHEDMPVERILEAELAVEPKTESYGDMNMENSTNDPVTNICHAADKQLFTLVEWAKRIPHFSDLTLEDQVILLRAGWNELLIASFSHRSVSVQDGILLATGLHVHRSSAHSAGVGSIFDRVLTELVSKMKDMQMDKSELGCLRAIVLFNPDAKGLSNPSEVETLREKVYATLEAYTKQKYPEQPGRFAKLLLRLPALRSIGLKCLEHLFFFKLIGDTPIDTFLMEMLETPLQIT
T1 sequence (P19793 whole entry): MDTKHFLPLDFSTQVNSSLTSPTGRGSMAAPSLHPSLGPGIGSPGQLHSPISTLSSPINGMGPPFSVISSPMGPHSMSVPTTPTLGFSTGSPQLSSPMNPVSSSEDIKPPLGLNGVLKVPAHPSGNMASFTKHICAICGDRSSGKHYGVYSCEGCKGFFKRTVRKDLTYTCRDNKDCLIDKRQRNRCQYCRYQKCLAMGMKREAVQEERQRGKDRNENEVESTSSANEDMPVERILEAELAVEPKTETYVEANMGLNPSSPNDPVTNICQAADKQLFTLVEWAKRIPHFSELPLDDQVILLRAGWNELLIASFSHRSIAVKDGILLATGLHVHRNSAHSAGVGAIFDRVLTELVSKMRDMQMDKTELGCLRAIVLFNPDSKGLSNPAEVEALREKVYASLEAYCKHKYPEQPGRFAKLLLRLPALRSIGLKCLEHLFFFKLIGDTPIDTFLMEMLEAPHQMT

[1] = target: T2, Retinoid X receptor (Homo sapiens) (UniProt P28702+P48443+P19793); assay: Agonist activity at human RXR binding domain and activation domain expressed in human HCT116 cells assessed as rexinoid activity at 25 nM incubated for 24 hrs by luciferase reporter gene based mammalian two-hybrid assay relative to bexarotene; assay type: cell-based
Method in brief: (§1)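 HCT-116 cells plated overnight (80,000/well, DMEM with 10% FBS), co-transfected for 24 h with human RXR binding-domain (bait) and activation-domain (prey) vectors, pFR-Luc Gal4 reporter and renilla control. Treated 24 h at 25, 100 or 1000 nM final; vehicle ethanol or DMSO 0.1%. Dual-luciferase read-out. Three independent assays in triplicate; bexarotene set to 100%.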

[2] = target: T2, Retinoid X receptor (Homo sapiens); assay: Agonist activity at human RXR binding domain and activation domain expressed in human HCT116 cells assessed as rexinoid activity at 100 nM incubated for 24 hrs by luciferase reporter gene based mammalian two-hybrid assay relative to bexarotene; assay type: cell-based; method in brief: as §1
[3] = target: T2, Retinoid X receptor (Homo sapiens); assay: Agonist activity at human RXR binding domain and activation domain expressed in human HCT116 cells assessed as rexinoid activity at 1000 nM incubated for 24 hrs by luciferase reporter gene based mammalian two-hybrid assay relative to bexarotene; assay type: cell-based; method in brief: as §1
[4] = target: T3, Retinoic acid receptor RXR-alpha (Homo sapiens) (UniProt P19793); assay: Agonist activity at human RXRalpha expressed in human HCT116 cells assessed as increase in RXRE-mediated transcription at 25 nM incubated for 24 hrs by RXRE luciferase reporter gene assay relative to bexarotene; assay type: cell-based
T3 sequence (whole entry): T1 sequence (P19793 whole entry)
Method in brief: (§2)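 HCT-116 cells (80,000/well) co-transfected for 24 h with 250 ng RXRE-luciferase reporter (DR1 element from the rat cellular retinol binding protein II gene), 25 ng pSG5-human RXRα and 20 ng renilla. Dosed 24 h at 25, 100 or 1000 nM final; ethanol or DMSO vehicle 0.1%. Dual-luciferase read-out. Three independent assays in triplicate; bexarotene = 100%.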

[5] = target: T3, Retinoic acid receptor RXR-alpha (Homo sapiens); assay: Agonist activity at human RXRalpha expressed in human HCT116 cells assessed as increase in RXRE-mediated transcription at 100 nM incubated for 24 hrs by RXRE luciferase reporter gene assay relative to bexarotene; assay type: cell-based; method in brief: as §2
[6] = target: T3, Retinoic acid receptor RXR-alpha (Homo sapiens); assay: Agonist activity at human RXRalpha expressed in human HCT116 cells assessed as increase in RXRE-mediated transcription at 1000 nM incubated for 24 hrs by RXRE luciferase reporter gene assay relative to bexarotene; assay type: cell-based; method in brief: as §2
[7] = target: T4, Retinoic acid receptor RXR-alpha/oxysterols receptor LXR-alpha (Homo sapiens, UniProt P19793+Q13133); assay: Agonist activity at human RXRalpha/LXRalpha expressed in human HCT116 cells assessed as reduction in SREBP-mediated transcription activity at 100 nM incubated for 24 hrs by luciferase reporter gene assay relative to bexarotene; assay type: cell-based; details: 0.1 µM
T4 sequence (P19793 whole entry): T1 sequence (P19793 whole entry)
T4 sequence (Q13133 whole entry): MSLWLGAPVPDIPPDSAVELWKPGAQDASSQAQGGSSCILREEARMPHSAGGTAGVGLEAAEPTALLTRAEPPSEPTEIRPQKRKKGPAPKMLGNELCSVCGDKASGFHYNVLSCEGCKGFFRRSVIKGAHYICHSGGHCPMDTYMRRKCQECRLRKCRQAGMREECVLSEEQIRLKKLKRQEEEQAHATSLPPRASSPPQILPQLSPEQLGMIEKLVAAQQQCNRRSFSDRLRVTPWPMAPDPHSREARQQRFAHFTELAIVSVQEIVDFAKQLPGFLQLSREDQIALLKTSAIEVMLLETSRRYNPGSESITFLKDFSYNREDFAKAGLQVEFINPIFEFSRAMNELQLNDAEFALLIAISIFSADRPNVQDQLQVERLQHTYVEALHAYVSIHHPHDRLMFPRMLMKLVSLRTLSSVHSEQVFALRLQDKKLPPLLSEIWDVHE
Method in brief: (§3)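 HCT116 cells co-transfected for 24 h with 100 ng pBP1c(6500)-Luc (about 6500 bp murine SREBP-1c promoter), 10 ng human LXRα and 20 ng renilla. Treated 24 h with compound at 100 nM, alone or with 100 nM TO901317. Luciferase output. Three independent assays in triplicate; bexarotene = 100%.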

[8] = target: T4, Retinoic acid receptor RXR-alpha/oxysterols receptor LXR-alpha; assay: Agonist activity at human RXRalpha/LXRalpha expressed in human HCT116 cells assessed as reduction in SREBP-mediated transcription activity at 100 nM incubated for 24 hrs by luciferase reporter gene assay in presence of 100 nM LXR agonist TO901317 relative to bexarotene; assay type: cell-based; design: scale not given: the % may be the effect or the level left; details: 0.1 µM; method in brief: as §3
[9] = Lipid risk index, ratio of agonist activity at human RXRalpha/LXRalpha expressed in human HCT116 cells assessed as reduction in SREBP-mediated transcription activity to agonist activity at human RXRalpha expressed in human HCT116 cells assessed as increase in RXRE-mediated transcription
Method in brief: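 Lipid risk index: SREBP-promoter luciferase activity (HCT116, LXRα-transfected, 100 nM compound with or without 100 nM TO901317, 24 h) divided by RXRE activity at 100 nM. The SREBP:RXRE ratio for bexarotene is set to 1.0.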

HuT78 [10] = assay: Growth inhibition of human HUT78 cells at 200 nM incubated for 72 hrs by MTS assay relative to bexarotene; assay type: functional; details: HuT78, 72 h, read-out: GI
Method in brief: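 Hut78 cells in RPMI with 10% FBS at 37°C, 5% CO2. Plated 7,500 cells/well and immediately dosed at 200 nM for 72 h. MTS read at A490; percent inhibition with media control set to 0.0, compared with bexarotene set to 100%. Mean of three independent experiments.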

[11] = Mutagenicity in Saccharomyces cerevisiae D7 assessed as induction of mutagenesis by measuring forward and reverse mutations up to 0.1 mg/mL; assay type: toxicity
[12] = target: T2, Retinoid X receptor (Homo sapiens); assay: Antagonist activity against human RXR binding domain and activation domain expressed in human HCT116 cells assessed as reduction in bexarotene-induced rexinoid activity incubated for 24 hrs by luciferase reporter gene based mammalian two-hybrid assay; assay type: cell-based
[13] = target: T3, Retinoic acid receptor RXR-alpha (Homo sapiens); assay: Agonist activity at human RXRalpha expressed in human HCT116 cells assessed as increase in RXRE-mediated transcription incubated for 24 hrs by RXRE luciferase reporter gene assay; assay type: cell-based
HuT78 [14] = assay: Inhibition of HDAC1 gene expression in human HUT78 cells at 100 nM incubated for 48 hrs by quantitative real-time PCR method; assay type: functional; details: HuT78, 48 h
Method in brief: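 Hut78 cells resuspended in RPMI with 1% FBS, plated 750,000/well and dosed at 100 nM for 48 h. Total RNA extracted, 0.5 µg DNase-treated RNA reverse-transcribed, then qPCR for HDAC1. Quantified by ΔΔCt, normalized to GAPDH and relative to vehicle-treated cells (2^-ΔΔCt).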

Homo sapiens = organism: Homo sapiens; assay: Selectivity index, ratio of agonist activity at human RARalpha expressed in HEK293 cells assessed as increase in RARE-mediated transcription relative to bexarotene to agonist activity at human RXRalpha expressed in human HCT116 cells assessed as increase in RXRE-mediated transcription relative to bexarotene; assay type: cell-based
Method in brief: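 HEK293 cells (60,000/well) transfected for 24 h with 250 ng pTK-DR5(X2)-Luc, 25 ng human RARα and 20 ng renilla. Treated 24 h at 100 nM; activity expressed as a percentage of all-trans-retinoic acid. This RARE activity is divided by 100 nM RXRE activity, with the bexarotene ratio set to 1.0.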

## CCN(c1ccc(C(=O)O)cn1)c1cc2c(cc1C)C(C)(C)CCC2(C)C
Retinoid X receptor
  EC50: 0.0138 µM
[1]
  fold change (FC): 2
[2]
  Activity: 135 to 146%
[3]
  Activity: 35 to 58%
[4]
  Activity: 27 to 66%
[5]
  Activity: 68 to 89%
[6]
  Activity: 20 to 43%
[7]
  Activity: Active
[8]
  Activity: 13 to 17%
[9]
  Ratio: 0.49 - 0.51
HuT78 [10]
  inhibition of growth at 0.2 µM: > 85%
[11]
  Activity: Non-Toxic

## Cc1cc2c(cc1C(=O)c1ccc(S(=O)(=O)O)cc1)C(C)(C)CCC2(C)C
Retinoid X receptor
  EC50: > 80 µM
[1]
  Activity: 0.6%
[2]
  Activity: inactive
[3]
  Activity: inactive
[12]
  Activity: Dose-dependent effect
[13]
  Activity: inactive
[7]
  Activity: Not Active
[11]
  Activity: Non-Toxic

## C=C(c1ccc(C(=O)O)cc1)c1cc2c(cc1C)C(C)(C)CCC2(C)C [BEXAROTENE]
HuT78 [14]
  inhibition at 0.1 µM: 10%
[11]
  Activity: Non-Toxic

## CC1=C(/C=C/C(C)=C/C=C/C(C)=C/C(=O)O)C(C)(C)CCC1
Homo sapiens
  Ratio: 9.5
